Measurements from ChEMBL document CHEMBL1212854, “The structure-activity relationships of A-ring-substituted aromathecin topoisomerase I inhibitors strongly support a camptothecin-like binding mode” (2010).
Activity calls are given as the source filed them. No cut-off for these calls is given here.

Assays:
HOP-62 = experiment: Cytotoxicity against human HOP62 cells; type: functional
How it was run: (§1)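 NCI 60-cell-line screen (eight solid-tumour subpanels plus leukemia). A one-dose pass at 10−5 M came first. Selected compounds were then run at five concentrations from 10−8 to 10−4 M. GI50 is the concentration giving 50% growth inhibition.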

HCT-116 = experiment: Cytotoxicity against human HCT116 cells; type: functional; how it was run: as §1
SF-539 = experiment: Cytotoxicity against human SF539 cells; type: functional; how it was run: as §1
UACC-62 = experiment: Cytotoxicity against human UACC62 cells; type: functional; how it was run: as §1
OVCAR-3 = experiment: Cytotoxicity against human OVCAR-3 cells; type: functional; how it was run: as §1
SN12C = experiment: Cytotoxicity against human SN12C cells; type: functional; how it was run: as §1
DU-145 = experiment: Cytotoxicity against human DU145 cells; type: functional; how it was run: as §1
MCF7 = experiment: Cytotoxicity against human MCF7 cells; type: functional; how it was run: as §1
[1] = biological target: T1, DNA topoisomerase 1 (Homo sapiens) (UniProt P11387); experiment: Inhibition of human recombinant Top1-mediated DNA cleavage at 0.1 to 100 uM after 20 mins relative to camptothecin; set-up: scale not given: the % may be the effect or the level left
T1 sequence (whole entry): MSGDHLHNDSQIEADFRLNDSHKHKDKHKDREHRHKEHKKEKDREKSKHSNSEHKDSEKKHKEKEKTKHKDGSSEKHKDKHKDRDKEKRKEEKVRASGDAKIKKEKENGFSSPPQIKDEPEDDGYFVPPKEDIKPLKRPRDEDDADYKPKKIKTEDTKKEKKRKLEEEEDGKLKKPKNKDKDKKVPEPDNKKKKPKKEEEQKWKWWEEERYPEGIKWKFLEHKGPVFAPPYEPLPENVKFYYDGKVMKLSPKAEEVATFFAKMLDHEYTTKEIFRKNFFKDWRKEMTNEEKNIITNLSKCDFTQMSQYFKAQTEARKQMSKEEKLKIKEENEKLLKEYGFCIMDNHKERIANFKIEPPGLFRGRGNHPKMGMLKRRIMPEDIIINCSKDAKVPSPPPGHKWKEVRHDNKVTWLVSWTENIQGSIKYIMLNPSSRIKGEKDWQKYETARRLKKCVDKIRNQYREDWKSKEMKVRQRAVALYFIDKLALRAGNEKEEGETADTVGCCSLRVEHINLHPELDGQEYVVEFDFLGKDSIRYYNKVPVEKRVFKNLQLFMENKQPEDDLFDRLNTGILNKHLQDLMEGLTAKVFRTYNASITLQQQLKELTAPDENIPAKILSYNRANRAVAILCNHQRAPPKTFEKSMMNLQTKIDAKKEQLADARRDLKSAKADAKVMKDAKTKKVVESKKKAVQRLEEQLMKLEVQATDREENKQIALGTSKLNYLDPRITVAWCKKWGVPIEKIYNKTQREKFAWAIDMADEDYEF
How it was run: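 Human recombinant Top1 purified from baculovirus. Substrate is a 117-bp oligonucleotide, about 2 nM, 3′-end labelled with 32P-dGTP by Klenow fill-in. Stopped with 0.5% SDS, run on 20% denaturing PAGE and phosphorimaged. Cleavage graded 0 to +++ against 1 μM camptothecin.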

SMILES | GI50 (HOP-62) [nM] | GI50 (HCT-116) [nM] | GI50 (SF-539) [nM] | GI50 (UACC-62) [nM] | GI50 (OVCAR-3) [nM] | GI50 (SN12C) [nM] | GI50 (DU-145) [nM] | GI50 (MCF7) [nM] | Activity [1]
NCCCc1c2c(nc3cc4c(cc13)OCCO4)-c1cc3ccccc3c(=O)n1C2 | 2140 | 1950 | 1860 | 1620 | 1950 | 1860 | 1820 | 1050 | 75%
COc1cc2nc3c(c(CNCCCn4ccnc4)c2cc1OC)Cn1c-3cc2ccccc2c1=O | – | – | – | – | – | – | – | – | inactive
O=c1c2ccccc2cc2n1Cc1c-2nc2cc3c(cc2c1CN1CCOCC1)OCCO3 | 3800 | 1330 | 810 | 990 | 1700 | 2570 | 930 | 300 | 75%
O=c1c2ccccc2cc2n1Cc1c-2nc2cc3c(cc2c1CNCCO)OCCO3 | 5690 | 2630 | 4260 | 1160 | 1950 | 5750 | 2040 | 440 | 50%
COc1cc2c3c(n(CCCN4CCOCC4)c(=O)c2cc1OC)-c1cc2c(cc1C3=O)OCO2 [INDOTECAN] | – | – | 40 | 30 | – | – | – | 370 | Active
Cc1cc2c(CNCCCn3ccnc3)c3c(nc2cc1F)-c1cc2ccccc2c(=O)n1C3 | 36700 | 3050 | 1100 | > 100000 | 4680 | 1800 | 6240 | 2210 | inactive
O=c1c2ccccc2cc2n1Cc1c-2nc2ccc(Cl)cc2c1CN1CC[C@H](O)C1 | 1050 | 1100 | 1260 | 740 | 1860 | – | 1660 | 370 | 20%
COc1cc2c3c(n(CCCn4ccnc4)c(=O)c2cc1OC)-c1cc2c(cc1C3=O)OCO2 [INDIMITECAN] | < 10 | < 10 | 37 | < 10 | 85 | < 10 | < 10 | 10 | Active
Cc1cc2c(CN3CCN(C)CC3)c3c(nc2cc1F)-c1cc2ccccc2c(=O)n1C3 | 20100 | 1800 | 6460 | 16200 | 14600 | 16000 | 2630 | 1800 | 50%
O=c1c2ccccc2cc2n1Cc1c-2nc2cc3c(cc2c1CCCn1ccnc1)OCCO3 | 570 | 1950 | 1950 | 930 | 7080 | 12600 | 2880 | 190 | 50%
COc1cc2nc3c(c(CN4CCN(C)CC4)c2cc1OC)Cn1c-3cc2ccccc2c1=O | – | – | – | – | – | – | – | – | inactive
O=c1c2ccccc2cc2n1Cc1c-2nc2cc3c(cc2c1CN1CC[C@H](O)C1)OCO3 | 480 | 850 | 600 | 350 | > 100000 | 790 | – | 70 | 50%
Cc1cc2c(CN)c3c(nc2cc1F)-c1cc2ccccc2c(=O)n1C3 | – | – | – | – | – | – | – | – | 20%
CN1CCN(Cc2c3c(nc4cc(Cl)ccc24)-c2cc4ccccc4c(=O)n2C3)CC1 | 18100 | 13500 | 15100 | 17000 | 15100 | 19000 | 23400 | 10900 | 20%
O=c1c2ccccc2cc2n1Cc1c-2nc2cc3c(cc2c1CCCN1CCOCC1)OCCO3 | 540 | 1420 | 1150 | 1150 | 1840 | 1130 | 760 | 60 | 50%
O=c1c2ccccc2cc2n1Cc1c-2nc2cc3c(cc2c1CN1CC[C@H](O)C1)OCCO3 | 1010 | 820 | 490 | 460 | 1840 | 940 | 1020 | 270 | 50%
O=c1c2ccccc2cc2n1Cc1c-2nc2cc3c(cc2c1CNCCCn1ccnc1)OCO3 | 5010 | 1320 | 2140 | 3390 | 4260 | 5890 | 2570 | 480 | 50%
CN1CCN(Cc2c3c(nc4ccc(Cl)cc24)-c2cc4ccccc4c(=O)n2C3)CC1 | 2290 | 150 | 1580 | 1410 | 1510 | 1780 | 2750 | 3310 | 20%
CN(C)Cc1c2c(nc3cc4c(cc13)OCO4)-c1cc3ccccc3c(=O)n1C2 | – | – | – | – | – | – | – | – | 50%
O=c1c2ccccc2cc2n1Cc1c-2nc2cccc(Cl)c2c1CN1CC[C@H](O)C1 | 1660 | 1550 | 1950 | 3090 | 2630 | 3710 | 3980 | 370 | 20%
O=c1c2ccccc2cc2n1Cc1c-2nc2cc3c(cc2c1CCCNCCO)OCCO3 | 1010 | 820 | 490 | 460 | 1840 | 940 | 1020 | 270 | 0%
O=c1c2ccccc2cc2n1Cc1c-2nc2cc3c(cc2c1CCCCl)OCCO3 | – | – | – | – | – | – | – | – | inactive
COc1cc2nc3c(c(CCl)c2cc1OC)Cn1c-3cc2ccccc2c1=O | – | – | – | – | – | – | – | – | inactive
O=c1c2ccccc2cc2n1Cc1c-2nc2ccc(Cl)cc2c1CNCCO | 7240 | 2140 | 4360 | 2040 | 6460 | 10200 | – | 230 | 50%
COc1cc2nc3c(c(Cn4ccnc4)c2cc1OC)Cn1c-3cc2ccccc2c1=O | – | – | – | – | – | – | – | – | inactive
